Measurements reported in the EternaBench riboswitch data.

System: MS2 coat protein
Assay: apparent Kd, MS2 coat protein; higher = weaker binding; RNA-MaP array; FMN 200 µM where present
Outline: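 Stalled E. coli RNA polymerase transcribed each design on Illumina sequencing-chip clusters. The clusters were titrated with SNAP-549-labelled MS2 coat protein, starting at 0.7 or 1.5 nM and doubling up to 3 µM, first without ligand and then with constant ligand, in 100 mM Tris-HCl pH 7.5, 80 mM KCl, 4 mM MgCl2, BSA, DTT, yeast tRNA and Tween-20. Green signal was normalised to red-channel RNA signal and to the control-cluster median Fmax. The apparent Kd is the median of filtered binding-curve fits made for each cluster.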

[1] = designed as: OFF switch for flavin mononucleotide, no ligand
[2] = ligand present: flavin mononucleotide, designed as: OFF switch for flavin mononucleotide
[3] = designed as: ON switch for flavin mononucleotide, no ligand
[4] = ligand present: flavin mononucleotide, designed as: ON switch for flavin mononucleotide

Sequence | apparent Kd [1] [nM] | apparent Kd [2] [nM] | apparent Kd [3] [nM] | apparent Kd [4] [nM]
AUAUUAAGUGUGAGGAUAUGCUGGUCCUUGGAUCAGCAGAAGGCACAUGAGGAUCACCCAUGUAAUAUAUUUAA | 102 | 306 |  | 
AGCUGUGGCCGAGGAUAUCUAUCUCCAAUAACCGAAAUAUAAUCGGACAUGAGGAUCACCCAUGUAGAGAAGGCGGUCUCAGCA | 20.7 | 36 |  | 
UUUAUAAAUUAGAAGGCAUGAUGAAUUACAAUAGACAUGAGGAUCACCCAUGUGUAUUCAUGUCAUGAGGAUAUAGUCAUAUAU |  |  | 8.91 | 6.45
AGAUUGCAUGAGGAUAUCGUAUUAGAUAUAAUGCGAGAAGGCAUGACAUGAGGAUCACCCAUGUAGUGUGGGUU | 55.9 | 40.2 |  | 
CAUUCCCGUCGAGGAUAUAUUAUAUGACAACAAACACAUACAUGAGGAUCACCCAUGUCCCAUGUAUAGAAGGCGACCUGCGUC |  |  | 46.6 | 99.3
UCCGGACAUGAGGAUCACCCAUGUCAGGAUAUACCCGAGGCAGCGAACUCGCUAGCCAGUAGAAGGGACAUGGU | 19.8 | 20.8 |  | 
CCACGGUAUGUAGGAUAUGCAUAGCAUUGCUAUGCAGAAGGACAUGAGGAUCACCCAUGUAUGUAUUCCAUACUAAUCCCGUGA | 5.96 | 5.3 |  | 
UGGUACAUGGGAGGAUAUCCUCACAUGAGGAUCACCCAUGUAAAGAAUUAUAAGCCGAAAGGCAUGGAGAAGGCCCAUGUACCU |  |  | 87.6 | 16.2
GAUUAGUGAGGAUAUGGUAAAGAUAAGAUGAUGAAAGAACUCCAGAAGGCACAUGAGGAUCACCCAUGUAGUAU | 17.4 | 21.6 |  | 
UCUGGUCGAGGAUAUACAAUCGUGCUUCGGCACGUAAGAUCACAUGAGGAUCACCCAUGUAGAAGGUGACCAGA | 27.1 | 131 |  | 
UGUUUUCAUGUAGGAUAUGCUUGUCGUAGAUACGCAGAAGGACAUGAGGAUCACCCAUGUUAAUGCGACAGAUUUUAGUUUCUU | 19.6 | 62 |  | 
CUAUGCCGAACAGGAUAUUCGAUCAAAAGGAUAGAAGAAGGGUUACAUGAGGAUCACCCAUGUAUGCACAUGAGGAUCCCUUAA | 255 | 296 |  | 
AUGACAUGCACAGGAUAUUAGGCGCAGUACAGAUAAGAAGGGUGGAUCAGCAUACAUGAGGAUCACCCAUGUUGUUGUAACAUG |  |  | 350 | 183
AAUGUUUGAUUCCACUUAUACAUGAGGAUCACCCAUGUUAUCGAGGAUAUGCAUUAGAGUGUUUAGCAGAAGGCGAUGUAAUUU | 6.74 | 17.5 |  | 
GAGGCCAAAACAUGAGGAUCACCCAUGUGAGUGGUCCGAAUAUAGGAUAUCCACACGAGAAGUGUGGAGAAGGAUAAUGGCGUC | 321 | 547 |  | 
AUCAGCUCGUCAGGAUAUACGUCACUGCGUCAGCAGUGUGGUGAGAUCACAUGAGGAUCACCCAUGUAGAAGGGACGAGCUGAU | 376 | 300 |  | 
AACAGCUCGUCAGGAUAUAUUAUAUUUAUAUGGCUGAAUGUACAUGAGGAUCACCCAUGUAGUUUGUAGAAGGGACGAGCUGAA | 11.6 | 18.9 |  | 
GCCAUCGUAUGAGGAUAUGGCACCGAAACGGUGCCAGAAGGCAUGUCUAUAGACAUGAGGAUCACCCAUGUGUUAUCGAUGGCA |  |  | 146 | 14.8
CAGCGCUGUCGAGAGGAUAUGCGGUGAUGGACAUGAGGAUCACCCAUGUUAGCGAUAGUAUUACGGUAGAAGGCUCUACAGCUGC |  |  | 92.2 | 16.7
UGUGUGAGACAGGAUAUGCCGGAUAUAUUACUGGUAGAAGGGUCUACAUGAGGAUCACCCAUGUGGCCGGCCGG | 18 | 29.1 |  | 
UGAUAACAUGUAGGAUAUCCAGCAUUGACCAUCGGAGAAGGACAUGAGGAUCACCCAUGUACCGAUACAAUGGAAUAAGGGAAU | 15.5 | 17.9 |  | 
AAAAAGCGAGGAUAUGCAUAAGGACCCGGGAGGGAAAUCAAACAUGAGGAUCACCCAUGUAGAAGGCGCAAAAA | 16.1 | 23.3 |  | 
ACUAUACGAGGAUAUACUGUCGGGCCUCGGACAUACAUACGACAUGAGGAUCACCCAUGUAGAAGGCGUUUACU | 30.4 | 68.4 |  | 
CGCUAUGACAUAGGAUAUUGGUACAUGAGGAUCACCCAUGUCAACCUUUAAGCAAAAUUUGUUGACAAGAAGGAUGUGGUAGCG |  |  | 11 | 7.71
GACGGAUGUAUAGGAUAUGCUGAGGAAUACUCAGCAGAAGGAUACAUGAGGAUCACCCAUGUAAUAAUAAUAAUAAUAACCGUC | 12.4 | 27.5 |  | 
GGGUACCUCGGAGGAUAUCAUGUAAAUACAUGAGGAUCACCCAUGUCGAUGGAGACAUCGGAGAUUGAGAAGGCCGAUGUACCG |  |  | 168 | 9.32
UAUUUUAACUAAGGAUAUCUGUAUUUUGUUGAAACAUGAGGAUCACCCAUGUUCAUGAAAUUAUAGGAGAAGGUAGAUGAAUAA |  |  | 6.65 | 4.95
UUCGUGCAGCUUUGCUGUACGCGUACAUGAGGAUCACCCAUGUAGGAUAUGGUACGCUUUGUGUGCUAGAAGGAUAUGGAGAGG | 18.8 | 18.6 |  | 

Sequence | apparent Kd [1] [nM] | apparent Kd [2] [nM] | apparent Kd [3] [nM] | apparent Kd [4] [nM]
GUCCAGUUAGGAUAUCAAUGCCACAACAUGAGGAUCACCCAUGUUUGGGUCCCUCACCAAUGAGAAGGAACGGGAC | 34.7 | 99.1 |  | 
CGCUAGUCAGGAUAUACGAACAUGUCAAAAGACGUGAAGGGACAUGAGGAUCACCCAUGUAGAAGGGACUAGCU | 27 | 182 |  | 
CGCUGCCACGCAGGAUAUGCAUUGGAUUACAAUGCAGAAGGGCGAUUACAUGAGGAUCACCCAUGUGUUGGCAGUGAAGAAGAG |  |  | 1490 | 83.4
ACUAGAUGAGGAUAUGCAUAUUUUCGUGUUCUUCUAGAUUAACAUGAGGAUCACCCAUGUAGAAGGCGUCAAUA | 16.1 | 18.9 |  | 
AUAAGCUCGUCAGGAUAUACAACACUGUGUAAGCAGUGUGGUAUGAUCACAUGAGGAUCACCCAUGUAGAAGGGACGAGCUUAU | 6.33 | 43.4 |  | 
CCUUGACAUGAGGAUCACCCAUGUGAGGAUAUAGAAUACUUCAUACACUGACCUCCUUCUAGAAGGCACAUCUC | 15.3 | 15.1 |  | 
UUGGACGUCGUAGGAUAUGUAGAAUAUUCCUACAUGAGGAUCACCCAUGUUGACAUGGAAGAAGGACAGAAGGACGAUGUCCAU |  |  | 6.97 | 5.37
UGUUGUAUUACAGGAUAUCUAGUAUUUUUAUUGAGAGAAGGGUAUUCACAUGAGGAUCACCCAUGUAUAUACGAGGAAGUUGUG |  |  | 50.5 | 49
CAAUUGGCACAGAAGGGUGACAUGAGGAUCACCCAUGUAGCGUGGCACUUAGGAGGAGCCACGCCACAGGAUAUGUGCGGGCAC |  |  | 76.4 | 111
CCAUCAGCGAACGAUACGAAUGGACAUGAGGAUCACCCAUGUAGAAGGACAGGAGAAUAACGGCUGUAGGAUAUACAUUUAGUG | 40.3 | 31.2 |  | 
GUGUACGAAGGAUAUACAUGAGGAUCACCCAUGUGAAUAAGAUAGAAUAAGAUAAAGUGUAGAAGGUCGAGUGU | 33 | 29.4 |  | 
ACAUAAAUUCGAGGAUAUCGGUGAUAUAAUUUACGAGAAGGCGAUAAAAGUUAUAAACUUAUAGACAUGAGGAUCACCCAUGUA |  |  | 31 | 30.6
ACGGUGGUCACAGGAUAUCCGGCGCGCGUGCCUGGAGAAGGGUGACUCAGAACCACAUGAGGAUCACCCAUGUGCCUUGCCGUA |  |  | 169 | 49.2
AAAAAACAUGAGGAUCACCCAUGUCUUCGGACAUGAGGAUAUGUACAGACUUCGGUCUGUACAGAAGGCAUGUCAA |  |  | 166 | 23.2
GUCAUUAAACAGAAGGUGUUGUACAUGAGGAUCACCCAUGUUUAUCUAAUUAAAUUUGUAAUUAACAAGGAUAUGUACUAAUCG |  |  | 231 | 131
UUGAAUUUAAACAUGAGGAUCACCCAUGUGUCAUAGUUGAUAUAGGAUAUGCUUAUACUUUGAAAGCAGAAGGAUGACGAUACU |  |  | 26.3 | 11.9
UUGAUGUCAUCAGGAUAUAGUAUUUAAGACAUAUCUUCUUUCAAACAUGAGGAUCACCCAUGUCGCUAGAAGGGAUUAUUGAUU | 16.8 | 13 |  | 
CAGCCCUGAGGAUAUCCAUCCUUGUACAUGAGGAUCACCCAUGUUUUCCUCUGGGCUUUGGGAGAAGGCAGGUAUC | 74.6 | 77.1 |  | 
AAAAUCAAAUCAGGAUAUUCAUACACUACAUACGGAGAAGGGAUACAAUCAUGAGGACAUGAGGAUCACCCAUGUUGUGACCAU |  |  | 102 | 54.8
CCGGAAAUGGAGGAUAUCGUAUCGGAUACGAUACGAGAAGGCUAUACAUGAGGAUCACCCAUGUGUCCUACCGG | 12.6 | 20.1 |  | 
UGGGUGGUAUGAGGAUAUGCGCGCGAAACGCGCGCAGAAGGCAUGUCAAUAGACAUGAGGAUCACCCAUGUAUUAUCCAUCCAA |  |  | 412 | 28.3
GUUAUAUUUAGUUCAUACUAUAUGAUAGAAGGUGAAAUAUAGACAUGAGGAUCACCCAUGUAAUUCAAGGAUAUGUAGUUACUC |  |  | 29.9 | 21.5
ACACCACAUGAGGAUCACCCAUGUAAAGCGUAGCAAGGAUAUGGGCACGGAUAAUUCCGAUCAGAAGGUGUAACGU |  |  | 51.2 | 118
AAACAUGUCCGAGGAUAUCUGGAAAUAUUUCCAAGAGAAGGCGGACAUGAGGAUCACCCAUGUCUCUCCUCAUCAAAUCCAAGU | 9.36 | 73.3 |  | 
GCUAGUAUUGCAGGAUAUUGAGAAUAAUUAUUACAAGAAGGGCAUAACAUGAGGAUCACCCAUGUAUUCCUUAAUGAUACUAGC | 6.31 | 7.13 |  | 
AUCAGCUUGUCAGGAUAUACGUCACUGCGUCAGCAGUGUGGUAAGAUCACAUGAGGAUCACCCAUGUAGAAGGGACGAGCUGAU | 12.9 | 321 |  | 
CAGCUCUGAGGAUAUCCAUCCUCCUACAUGAGGAUCACCCAUGUUUCCCUCUGGGUUUUCGGAGAAGGCAGUUUUU | 248 | 425 |  | 
